Measurements as given in the EternaBench riboswitch data.

System: MS2 coat protein
Assay: apparent Kd, MS2 coat protein; higher = weaker binding; RNA-MaP array; FMN 200 µM where present
How it was run: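 The apparent Kd is the median of filtered binding-curve fits, one per cluster, to green signal normalised to red-channel RNA signal and control-cluster median Fmax. The clusters were on Illumina sequencing chips, and stalled E. coli RNA polymerase had transcribed the designs on them. Titration used SNAP-549-labelled MS2 coat protein from 0.7 or 1.5 nM, doubling to 3 µM, without and then with constant ligand, in 100 mM Tris-HCl pH 7.5, 80 mM KCl, 4 mM MgCl2, BSA, DTT, yeast tRNA and Tween-20.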

[1] = designed as: ON switch for flavin mononucleotide, no ligand
[2] = ligand present: flavin mononucleotide, designed as: ON switch for flavin mononucleotide
[3] = designed as: OFF switch for flavin mononucleotide, no ligand
[4] = ligand present: flavin mononucleotide, designed as: OFF switch for flavin mononucleotide

Sequence | apparent Kd [1] | apparent Kd [2] | apparent Kd [3] | apparent Kd [4]
AACAUGGUACAGAAGGGCAAUUUAUUUAAUUAUUAUUUAGAACAGCAUUGCAGGAUAUGUUUAACAUGAGGAUCACCCAUGUAC | 70.4 nM | 13.8 nM |  | 
AACAUGGUCCAGAAGGGCUAUUUAUUUAAUUAUUAUUUAGAACAGCAUAGCAGGAUAUGGUUAACAUGAGGAUCACCCAUGUAC | 16 nM | 11.5 nM |  | 
AACAUGUGAGGAUAUUUAAGAAAAGAAAAGAAAGAAAAGAAAAAGAAGGCACAUGAGGAUCACCCAUGUAAGAA |  |  | 24.8 nM | 35.9 nM
AACCAACAUGAGGAUCACCCAUGUCAACCCAAGCGAGGAUAUCGGAGAAUAACAAUGGGACGAGAAGGCGCGACCU | 72.9 nM | 47.8 nM |  | 
AACCGACAUGAGGAUCACCCAUGUAAGGAUAUCCACGGACAACGCCAUAGUUGCCGGCGGAGAAGGUGCGUGGU |  |  | 26 nM | 46 nM
AACCUAUUACAGAAGGCCAGCUACAUGAGGAUCACCCAUGUCGAGUCAUGGAGGAUAUGUAGUAAUUUGCACGCGGGCGAGCAC | 59.7 nM | 7.05 nM |  | 
AACCUAUUACAGAAGGCCAGCUACAUGAGGAUCACCCAUGUCGAGUCAUGGAGGAUAUGUAGUAAUUUGCCCGCGGGCGAGUAC | 31.3 nM | 5.78 nM |  | 
AACCUGAUAGUGAGGAUAUCGGCGACGACAAGUCACGAGAAGGCACAUGAGGAUCACCCAUGUGAUAAAAUAAA |  |  | 20.4 nM | 42.1 nM
AACCUGCGUGGAGGAUAUGAGUGGUUGGACGCAUCAGAAGGCCAGCAGCCACAUGAGGAUCACCCAUGUACAGACACAUGUUUC | 245 nM | 95.1 nM |  | 
AACGCUAAAGGAUAUACAUGAGGAUCACCCAUGUUGAGGAAGGUUAGAUGAGGAGUAAGUAGAAGGUUAGACGA |  |  | 29.2 nM | 25.7 nM
AACUCACAUGAGGAUCACCCAUGUGAGGAUAUAUAAAUAUAUAUGUUAUUAUAUAUUUAUAGAAGGCGCGUGAU |  |  | 44.1 nM | 46.9 nM
AACUCACAUGAGGAUCACCCAUGUGAGGAUAUGGUUUCGCUGGCCGUAGCCAGUGGAACCAGAAGGCGCAUGAU |  |  | 20.1 nM | 20 nM
AACUCAGCAGGAUAUACAUACAAAUCCAUCAUGCCGUUUGAACAUGAGGAUCACCCAUGUAGAAGGGCUCACAC |  |  | 28.7 nM | 51.5 nM
AACUCGUCAGGAUAUGCGCACAGAUAAUACGCUUCGCAAUUGCAGAAGGGACAUGAGGAUCACCCAUGUAAAUA |  |  | 30.6 nM | 27 nM
AACUGACAUGAGGAUCACCCAUGUCAGGAUAUGACUUGAUAGAAAAUAAAAUAUCAUGUCAGAAGGGACAUGGA |  |  | 23.8 nM | 33.3 nM
AACUGUACAGGAUAUACAUGAGGAUCACCCAUGUGAGAAUUAAGUGGAGAACCACAAAGUAGAAGGGUACAGGA |  |  | 44.8 nM | 286 nM
AACUUCAGAGGAUAUACAUGAGUGAAAAAAGUCUGAUAACUACAUGAGGAUCACCCAUGUAGAAGGCUGUAGCA |  |  | 29.1 nM | 35.4 nM
AAGAAACAUGAGGAUCACCCAUGUAAAUAAAACACAGGAUAUCGAAUAUGGGAGAUUUAACGAGAAGGGUGAAGAA | 100 nM | 56.6 nM |  | 
AAGAAACAUGAGGAUCACCCAUGUCAGGAUAUGCAAAACUGACGAAAGUCAGAAGAAAGCAGAAGGGACUAGAA |  |  | 59.8 nM | 79.7 nM
AAGAAACAUGAGGAUCACCCAUGUCAGGAUAUGCAAGACUGACGAAAGUCAGUCAAAAGCAGAAGGGACUAGAA |  |  | 57.2 nM | 76.6 nM
AAGAAAUGGGAGUGAUCUGGUUCCGAGGAUAUAGGCAUCGGUACAUGAGGAUCACCCAUGUCCGACUAGAAGGCGGACGGGUCC | 34.1 nM | 8.76 nM |  | 
AAGAACAACCAGAAGGCAAGGCAAACAUGAGGAUCACCCAUGUAAUAUUUGAGGAUAUGGGUUCGACGUGGUCUAAAGUCAGGU | 120 nM | 14.1 nM |  | 

Sequence | apparent Kd [1] | apparent Kd [2] | apparent Kd [3] | apparent Kd [4]
AAGAAGUCAGGAUAUGCUGCUCGUCACUUGCGUGAUGAGUAGCAGAAGGGACAUGAGGAUCACCCAUGUAAAGU |  |  | 51.6 nM | 79.7 nM
AAGAAGUGAGGAUAUCCUGCUCGUCACUUGCGUGAUGAGUAGGAGAAGGCACAUGAGGAUCACCCAUGUAAAGA |  |  | 37.4 nM | 41.6 nM
AAGAAGUGAGGAUAUCGUGCUCGUCACUUGCGUGAUGAGUACGAGAAGGCACAUGAGGAUCACCCAUGUAAAGA |  |  | 37.6 nM | 46.1 nM
AAGAAGUGAGGAUAUGCUGCUCGUCACUUGCGUGAUGAGUAGCAGAAGGCACAUGAGGAUCACCCAUGUGAAGA |  |  | 25.1 nM | 42.2 nM
AAGAUGCGGAUAGGAUAUGGAGAGAAAGAAAGACCAGAAGGAUUGGUCAUAUAACAUGAGGAUCACCCAUGUAUAUGUUGUGAA |  |  | 19.9 nM | 16.6 nM
AAGCAGGUAAAUAAACUCAAUUACAUGAGGAUCACCCAUGUAUAGGAUAUCGUCAGGAAUACUGACGAGAAGGAUACAUCCUGC |  |  | 17.7 nM | 63.9 nM
AAGCCACAUGAGGAUCACCCAUGUAUUUGACAGCGAGGAUAUGGGCCGCCAUGACGAGCACCAGAAGGCGCUGGUA | 20.9 nM | 16.3 nM |  | 
AAGCCCUGAGGAUAUCCCAACUCGCACAUGAGGAUCACCCAUGUUCUUCUCUGGGUUUCGGGAGAAGGCAGGCCUC |  |  | 96.5 nM | 43.8 nM
AAGCGAGGGACAGGAUAUGCAGCGAAACUCGCCGCAGAAGGGUCGACAUGAGGAUCACCCAUGUCCUUACGCUCCAAGUAGUGG | 232 nM | 299 nM |  | 
AAGCGCUGUCAAGGAUAUCCGAAAAGAGAAUAAGGAGAAGGUGACAUGAGGAUCACCCAUGUGCACUGGGUGGACGCGCGCUCC |  |  | 549 nM | 196 nM
AAGCUCUGUGAGAAGGCGCCCUUUGCGGUUGGGCGAGGAUAUCACAUGAGGAUCACCCAUGUCGGUGCAUCAGACAGCGUAUAA |  |  | 215 nM | 40.3 nM
AAGCUGCGCCAGAAGGGACCGACAUGAGGAUCACCCAUGUCCACAAGAGUCAGGAUAUGGCGUGGAGGCUCGUUUAUGUCCAAG | 13.1 nM | 5.44 nM |  | 
AAGCUGGUAGGAUAUACUAGGGCGAUUAAUACGCCGAUAGUACAUGAGGAUCACCCAUGUAGAAGGGCCAGAAA |  |  | 27.5 nM | 22.1 nM
AAGGACUGAAUAAUAAGUAGAAAUACAUGAGGAUCACCCAUGUAGGAUAUCGUCAGGAAUACUGACGAGAAGGACAUACAGUCC |  |  | 13.6 nM | 16.7 nM
AAGGUACGAGGAUAUACAUAGAUACAGACACAUGUUCAAGUACAUGAGGAUCACCCAUGUAGAAGGCGUAUAUA |  |  | 38.7 nM | 160 nM
AAGUAGAUCCGAGGAUAUACAAGGCGGAAAUGCUACAUGAGGAUCACCCAUGUAGAAGGCGGAUCUACAGGUACUAAAGUACCA |  |  | 6.71 nM | 19.3 nM
AAGUAGAUCCGAGGAUAUACAUAGCGGAAACGCAACAUGAGGAUCACCCAUGUAGAAGGCGGAUCUACAGGUACUAAAGUACCA |  |  | 7.77 nM | 13.5 nM
AAGUAGGAAGGAUAUACAUGGAUAUACAUUCAUGUGGACCUACAUGAGGAUCACCCAUGUAGAAGGUCCUAAUA |  |  | 18.1 nM | 12.1 nM
AAGUAUAAGGGCAUUAAACAUGAGGAUCACCCAUGUACAAUAGAGGAUAUGCAUUUUGGUUUAGAGUAGAAGGUUAGAGAAUAU |  |  | 28 nM | 33.4 nM
AAGUCGUGAGGAUAUACAUGGAUAUACAUUUAUGUAAAACUACAUGAGGAUCACCCAUGUAGAAGGCACGAAUA |  |  | 50.7 nM | 128 nM
AAGUCGUGAGGAUAUACAUGGAUAUACAUUUAUGUGGACCUACAUGAGGAUCACCCAUGUAGAAGGCACGAAUA |  |  | 85.2 nM | 69.4 nM
